Laboratory results reported in PubChem BioAssay.
A number with no mark means an inactive call. The list shows a part of the results. Active and inactive are the calls of the source.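 The calls were made as follows, unless noted: active = potentiation averaged over duplicate wells exceeding buffer-only control mean by more than 3 SD; inactive = the rest.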

Tests used:
[1] = thallium flux activation in parental CHO cells, counter-screen for KCNQ1 potentiator project (AID 493006;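 active = duplicate-averaged activation above buffer control mean plus 5 SD of those controls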;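 as to activation: fluorescence ratio of max minus min over baseline after K+ and Tl+ depolarization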); settings: parental CHO-K1 cells, FluxOR thallium flux, at 10 µM; stronger effect = higher value
Summary of the method: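 Material: untransfected host CHO-K1 cells with FluxOR thallium dye. Timing: overnight 37 °C plating, 90 min RT dye, 20 min compound. Detection: kinetic FluxOR fluorescence, 10 s baseline, 110 s after stimulus. Read-out basis: max-minus-min fluorescence over baseline, percent of buffer-to-R-L3 span. Replicates: duplicate wells per compound, percent values averaged.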

[2] = target: Potassium voltage-gated channel subfamily KQT member 1 (Homo sapiens) (UniProt P51787); assay: KCNQ1 potassium channel potentiators, confirmation, FluxOR thallium flux, CHO cells, duplicates (AID 493007); settings: KCNQ1 cell line, FluxOR thallium flux fluorescence, at 10 µM; stronger effect = higher value, % of reference activator effect, buffer zero;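 as to outcome: cells depolarized by a potassium plus thallium sulfate stimulus after compound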
Summary of the method: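 Test system – KCNQ1-expressing CHO cell line · Incubation – FluxOR dye loading 90 min, compound exposure 20 min, room temperature · Detection – FluxOR Tl+ flux fluorescence, 10 s baseline plus 110 s recording · Controls – buffer-only wells as 0% and R-L3 activator as 100%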

[3] = target: Potassium voltage-gated channel subfamily KQT member 1 (Homo sapiens) (UniProt P51787); assay: KCNQ1 channel current potentiators, confirmation, orthogonal assay for KCNQ1 potentiator project, IonWorks patch clamp, KCNQ1-CHO cells (AID 493184;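 active = current rise at least 3 SD above the untreated control mean in each of two repeat wells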;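 as to current potentiation: percent change of the same well's current before compound addition so 0% = no change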); settings: automated patch clamp current, at 10 µM; stronger effect = higher value
Summary of the method: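 Read-out: Percent current increase versus pre-compound level | Assay system: CHO cells carrying KCNQ1 | Measured by: Automated perforated-patch electrophysiology | Medium: External bath solution at pH 7.4 | Dosing: One dose, 10 µM final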

[4] = target: Potassium voltage-gated channel subfamily KQT member 2 (Rattus norvegicus) (UniProt O88943); assay: rat KCNQ2 channel potentiation, selectivity assay for KCNQ1 potentiator project, KCNQ2-CHO-K1 cells (AID 493009;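 active = mean duplicate potentiation above the buffer control mean plus 5 SD of buffer wells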;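 also: assay conditions were tuned for KCNQ1 rather than KCNQ2 modulators; signal is max minus min fluorescence divided by baseline after thallium stimulus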); settings: FluxOR thallium flux fluorescence, at 10 µM; stronger effect = higher value, scaled: buffer 0, activator control 100
[5] = target: T1, Potassium voltage-gated channel subfamily E member 1 (Homo sapiens) + Potassium voltage-gated channel subfamily KQT member 1 (Homo sapiens) (UniProt P15382+P51787); assay: KCNQ1/KCNE1 complex potentiators, confirmation, selectivity assay for KCNQ1 potentiator project, thallium flux, CHO-K1 KCNQ1/E1 cells (AID 493186;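 active = mean duplicate activation above the buffer control mean plus 5 SD of those controls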); settings: FluxOR thallium flux, at 10 µM; stronger effect = higher value
Summary of the method: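 Test system: CHO-K1 cells with KCNQ1/E1; dosing: one test concentration; signal: FluxOR Tl+ flux fluorescence, kinetic read; incubation: 90-min dye loading then 20-min compound exposure, both at room temperature; read-out basis: percent of R-L3 effect over buffer; replication: duplicate wells per compound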

[6] = target: Potassium voltage-gated channel subfamily KQT member 1 (Homo sapiens) (UniProt P51787); assay: KCNQ1 potassium channel inhibitors, confirmation, cell-based, Tl flux, duplicate (AID 588353;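 active = primary screen active, with duplicate mean exceeding buffer control mean plus 3 SD of buffer wells, cut at about 28% in these data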;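 also: 0% = buffer control ratio and 100% = XE991 inhibitor control ratio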); settings: KCNQ1 cell line, FluxOR thallium flux fluorescence, at 10 µM, stronger effect = higher value
Summary of the method: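 Material: stable KCNQ1-expressing CHO cell line. Incubation: compound exposure 20 min at room temperature. Replication: duplicates, mean used. Control set: buffer and XE991. Evaluation: percent inhibition relative to buffer and XE991. Reagent: Tl2SO4 plus K2SO4 stimulus, each 12.5 mM in 5x stock. Measured by: thallium-sensitive FluxOR dye fluorescence.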

[7] = thallium flux effects in parental CHO cells, counter-screen for KCNQ1 inhibitor project, cell-based, Tl flux (AID 588366;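 active = mean of duplicate thallium-flux fluorescence ratios in parental host cells more than 5 SD below the buffer control mean, cut at about 0.38 in these data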;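 also: ratio is peak minus minimum fluorescence divided by baseline fluorescence; actives read low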); settings: parental CHO-K1, FluxOR thallium flux fluorescence ratio; at 10 µM; stronger effect = lower value; zero means no signal rise above baseline
Summary of the method: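 material = parental CHO-K1 cells lacking KCNQ1 channel expression | schedule = FluxOR dye loading 90 min, compound exposure 20 min, room temperature | technique = kinetic Tl+ flux fluorescence with FluxOR dye | controls = assay buffer-only wells as negative controls | replicates = each compound tested in duplicate wells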

[8] = target: Potassium voltage-gated channel subfamily KQT member 1 (Homo sapiens) (UniProt P51787); assay: KCNQ1 channel inhibitors, confirmation, orthogonal assay, cell-based, automated electrophysiology (AID 624120;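 active = KCNQ1 current drop exceeding 3 SD of negative control wells, seen in both duplicate runs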); settings: KCNQ1-CHO cells, automated patch clamp current; at 10 µM
Summary of the method: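 System: KCNQ1-expressing CHO cells; Medium: external buffer at pH 7.4; Probe or stimulus: 2,000 ms voltage steps to +40 mV from -80 mV; Compound: 10 µM final, single dose; Technique: automated perforated-patch voltage clamp using amphotericin B; Measure: percent change in steady-state +40 mV current, post- versus pre-compound; Benchmarks: negative controls; Replication: duplicates.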

[9] = target: Potassium voltage-gated channel subfamily KQT member 2 (Rattus norvegicus) (UniProt O88943); assay: KCNQ2 channel inhibition, selectivity assay for KCNQ1 inhibitor project, cell-based (AID 651746;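 active = mean percent inhibition of the KCNQ2 thallium signal more than 5 SD above the buffer-only control wells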;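 as to inhibition: 0% = buffer control wells and 100% = XE-991 inhibitor control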); settings: KCNQ2 cells, FluxOR thallium flux fluorescence, at 10 µM; stronger effect = higher value
[10] = target: T1, Potassium voltage-gated channel subfamily E member 1 (Homo sapiens) + Potassium voltage-gated channel subfamily KQT member 1 (Homo sapiens); assay: KCNQ1/KCNE1 channel inhibition, selectivity assay for KCNQ1 inhibitor project, CHO-K1 cells, thallium flux, FluxOR (AID 652147;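 active = mean percent inhibition of duplicate wells above the buffer-only control mean plus 3 SD of those controls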;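 also: 0% = buffer only wells and 100% = XE-991 inhibitor control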); settings: FluxOR thallium flux fluorescence, at 10 µM; stronger effect = higher value
Summary of the method: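 Assay system: KCNQ1/KCNE1 cells | Timing: FluxOR dye loading 90 min, compound exposure 20 min, both room temperature | Detection: Kinetic FluxOR thallium-sensitive fluorescence, 1 Hz sampling, 150 s post-stimulus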

Chain of Potassium voltage-gated channel subfamily KQT member 1 (Homo sapiens) (P51787 whole entry, looked up): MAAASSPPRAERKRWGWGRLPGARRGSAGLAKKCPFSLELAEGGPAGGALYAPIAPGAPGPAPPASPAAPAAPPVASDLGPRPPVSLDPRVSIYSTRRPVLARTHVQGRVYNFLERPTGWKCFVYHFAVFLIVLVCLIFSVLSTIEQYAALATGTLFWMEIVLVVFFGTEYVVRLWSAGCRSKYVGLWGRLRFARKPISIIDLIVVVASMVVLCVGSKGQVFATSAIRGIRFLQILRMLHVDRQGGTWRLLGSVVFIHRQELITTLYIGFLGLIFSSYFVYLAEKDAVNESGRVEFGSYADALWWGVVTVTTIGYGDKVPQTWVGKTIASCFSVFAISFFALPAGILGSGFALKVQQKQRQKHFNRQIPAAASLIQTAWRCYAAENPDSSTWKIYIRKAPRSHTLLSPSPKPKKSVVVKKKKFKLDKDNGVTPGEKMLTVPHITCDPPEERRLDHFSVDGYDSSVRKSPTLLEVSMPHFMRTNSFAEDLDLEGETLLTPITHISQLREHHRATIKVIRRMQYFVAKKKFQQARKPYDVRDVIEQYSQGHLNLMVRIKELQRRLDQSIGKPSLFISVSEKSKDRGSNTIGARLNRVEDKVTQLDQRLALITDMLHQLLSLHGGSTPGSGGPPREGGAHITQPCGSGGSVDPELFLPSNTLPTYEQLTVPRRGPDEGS
Chain of Potassium voltage-gated channel subfamily KQT member 2 (Rattus norvegicus) (O88943 whole entry, looked up): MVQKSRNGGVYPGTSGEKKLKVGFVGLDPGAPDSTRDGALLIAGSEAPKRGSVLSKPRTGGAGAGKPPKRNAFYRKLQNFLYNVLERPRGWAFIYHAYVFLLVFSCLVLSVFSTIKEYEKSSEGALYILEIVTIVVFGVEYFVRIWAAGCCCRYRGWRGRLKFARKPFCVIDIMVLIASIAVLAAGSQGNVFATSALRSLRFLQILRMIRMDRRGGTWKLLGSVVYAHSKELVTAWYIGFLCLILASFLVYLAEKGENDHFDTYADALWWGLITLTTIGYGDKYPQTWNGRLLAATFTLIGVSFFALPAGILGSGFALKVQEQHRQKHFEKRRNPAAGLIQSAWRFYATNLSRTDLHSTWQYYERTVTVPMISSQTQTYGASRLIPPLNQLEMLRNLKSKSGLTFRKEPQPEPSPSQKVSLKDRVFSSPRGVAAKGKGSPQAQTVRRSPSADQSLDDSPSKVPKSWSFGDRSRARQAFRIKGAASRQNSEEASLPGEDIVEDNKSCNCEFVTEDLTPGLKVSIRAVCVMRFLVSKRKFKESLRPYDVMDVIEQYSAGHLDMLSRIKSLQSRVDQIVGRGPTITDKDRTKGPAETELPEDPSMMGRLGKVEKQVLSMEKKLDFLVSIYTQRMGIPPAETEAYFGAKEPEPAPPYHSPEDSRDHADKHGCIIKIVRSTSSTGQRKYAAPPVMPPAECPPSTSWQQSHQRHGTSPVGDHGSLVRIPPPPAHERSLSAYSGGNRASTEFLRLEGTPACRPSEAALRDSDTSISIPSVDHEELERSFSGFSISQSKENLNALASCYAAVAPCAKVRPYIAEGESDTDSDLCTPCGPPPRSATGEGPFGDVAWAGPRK
T1 sequence (P51787 whole entry, looked up): as the sequence (P51787 whole entry, looked up) above

COC(=O)c1ccc(CSc2nnc(SCc3ccc(C(=O)OC)o3)s2)o1
outcome [1]: inactive | outcome [2]: inactive | outcome [3]: inactive

COc1ccc(OC)c(NC(=S)N2CCC(C(O)(c3ccccc3)c3ccccc3)CC2)c1
outcome [1]: inactive | potentiation [2]: 43% (active) | potentiation [4]: 174% (active) | outcome [3]: inactive | outcome [5]: inactive

CCc1ccc(C2c3[nH]c4ccccc4c3CCN2C(=O)CN2CCN(CC)CC2)cc1 (centres undefined)
outcome [1]: inactive | outcome [2]: inactive | outcome [3]: inactive

O=C(NNc1c2ccccc2nc2ccccc12)c1ccccc1Cl
outcome [1]: inactive | outcome [2]: inactive | outcome [3]: inactive

Cn1c(=O)c2c(ncn2CC(=O)OCC(=O)Nc2cc(Cl)ccc2Cl)n(C)c1=O
outcome [1]: inactive | outcome [2]: inactive | outcome [3]: inactive

C/C(=N\OCC(=O)Nc1ccc(OC(F)(F)F)cc1)c1ccc2c(c1)OCCO2
outcome [1]: inactive | outcome [2]: inactive | outcome [3]: inactive

Cc1cc(OC(=O)c2cc(Cl)ccc2Cl)c([N+](=O)[O-])c(=O)[nH]1
outcome [1]: inactive | outcome [2]: inactive | outcome [3]: inactive

CNCCC=C1c2ccccc2CCc2ccccc21
activation [1]: 150% (active) | potentiation [2]: 76% (active) | outcome [3]: inactive

S=c1[nH]c2ccccc2c2ccccc12
activation [1]: 148% (active) | outcome [2]: inactive | outcome [3]: inactive

CCCCNC(=O)CNC(=O)c1nn(-c2ccc(OC)cc2OC)c(=O)c2ccccc12
outcome [1]: inactive | outcome [2]: inactive | outcome [3]: inactive

CCc1ccc(NC(=O)C2CCN(C(=O)[C@@H]3Cc4ccccc4CN3)CC2)cc1
outcome [1]: inactive | outcome [2]: inactive | outcome [3]: inactive

Cc1ccc(C)c(N/C(N)=N/c2nc(C)cc(C)n2)c1
outcome [1]: inactive | outcome [2]: inactive | outcome [4]: inactive | outcome [3]: inactive | outcome [5]: inactive

CCOC(=O)CS(=O)(=O)c1nc(-c2ccc(F)cc2)cc(C(F)(F)F)n1
outcome [1]: inactive | outcome [2]: inactive | outcome [3]: inactive

CC(=O)n1cc(N(C(=O)CCl)c2ccc(C)cc2)c2ccccc21
outcome [1]: inactive | outcome [2]: inactive | outcome [3]: inactive

CCOc1ccccc1NC1=C(Cl)C(=O)N(c2ccccc2)C1=O
outcome [1]: inactive | outcome [2]: inactive | outcome [3]: inactive

Cc1ccc(Nc2c(-c3ccc(C)o3)nc3cnccn23)cc1
outcome [1]: inactive | outcome [2]: inactive | outcome [3]: inactive

COc1cccc(NC(=O)CSCc2cc(=O)n3ccsc3n2)c1
outcome [1]: inactive | outcome [2]: inactive | outcome [3]: inactive

CCOC(=O)c1sc(NC(=O)c2ccccc2C(=O)O)c(C(=O)OCC)c1C
outcome [1]: inactive | outcome [2]: inactive | outcome [3]: inactive

CC(CNC(=O)COc1ccccc1)OC(=O)Nc1ccc(Cl)c(Cl)c1 (centres undefined)
outcome [1]: inactive | outcome [2]: inactive | outcome [3]: inactive

CC1CN(C(=O)C2CC(=O)N(c3ccc(Cl)cc3)C2)CC(C)O1 (centres undefined)
outcome [1]: inactive | outcome [2]: inactive | outcome [3]: inactive

O=C(NC(=S)Nc1nc2c(s1)CCCC2)c1ccc(C(=O)c2ccccc2)cc1
activation [1]: 138% (active) | potentiation [2]: 30% (active) | outcome [3]: inactive

COc1cccc2c1C(=O)C=C(C)C2=O
outcome [1]: inactive | outcome [2]: inactive | outcome [3]: inactive

O=C(CCSc1ccccc1)Nc1ccc(S(=O)(=O)Nc2ncccn2)cc1
outcome [1]: inactive | outcome [2]: inactive | outcome [3]: inactive

Cc1cc(/C=N/n2cnnc2)c(C)n1-c1ccc(Cl)cc1Cl
outcome [1]: inactive | outcome [2]: inactive | outcome [4]: inactive | current potentiation [3]: 28.9% (active) | outcome [5]: inactive

CN(Cc1cccnc1)C(=O)Cc1ccc(NS(=O)(=O)c2cccc(C(F)(F)F)c2)cc1
outcome [1]: inactive | outcome [2]: inactive | outcome [3]: inactive

Cc1cccc(Nc2ccccc2C(=O)NCc2ccco2)c1C
inhibition [6]: 134% (active) | fluorescence ratio (Tl flux) [7]: 0.394 | outcome [8]: inactive | inhibition [9]: 101% (active) | inhibition [10]: 198% (active)

COc1cccc(CN2CCN(Cc3cc4ccccc4[nH]3)CC2CCO)c1 (centres undefined)
outcome [1]: inactive | potentiation [2]: 20% (active) | outcome [3]: inactive | outcome [5]: inactive

CN(C)CCCNc1cc(-c2ccccc2)nc2cc(-c3cccc(F)c3)nn12
activation [1]: 180% (active) | potentiation [2]: 57% (active) | outcome [3]: inactive

Cc1ccc(/C=C2\SC(=S)N(NS(=O)(=O)c3ccc(C)cc3)C2=O)cc1
outcome [1]: inactive | potentiation [2]: 25.5% (active) | current potentiation [3]: 21.1% (active) | outcome [5]: inactive

CCOc1ccc(-n2c(=S)sc3c(=O)n(-c4ccccc4)c(SC)nc32)cc1
outcome [1]: inactive | outcome [2]: inactive | outcome [3]: inactive

O=C(OCc1ccccc1)C1=NNC2C(=O)N(c3ccccc3)C(=O)C12 (centres undefined)
outcome [1]: inactive | outcome [2]: inactive | outcome [3]: inactive | outcome [5]: inactive

Cc1cccc(N(CC(=O)NC2CCCC2)C(=O)c2csnn2)c1C
outcome [1]: inactive | outcome [2]: inactive | outcome [3]: inactive

N#Cc1ccc2ccn(CC(=O)NCc3ccccc3)c2c1
outcome [1]: inactive | outcome [2]: inactive | outcome [3]: inactive

S=C(NCCCc1ccccc1)Nc1ccc(Br)cc1
inhibition [6]: 150% (active) | fluorescence ratio (Tl flux) [7]: 0.591 | outcome [8]: inactive | outcome [9]: inactive | inhibition [10]: 76.5% (active)

O=[N+]([O-])c1ccc(C(O)C(CO)NC(=S)Nc2ccccc2)cc1 (centres undefined)
outcome [1]: inactive | outcome [2]: inactive | outcome [3]: inactive

S=c1[nH]nc(-c2ccccc2)n1/N=C/c1ccc(-c2ccccc2Cl)o1
outcome [1]: inactive | outcome [2]: inactive | outcome [3]: inactive | outcome [5]: inactive

NC(=O)c1ccc(N2CCNC(=O)C2)c([N+](=O)[O-])c1
outcome [1]: inactive | outcome [2]: inactive | outcome [3]: inactive

CC(C)COc1ccc(-c2nn(-c3ccccc3)cc2C(=O)Nc2nccs2)cc1
outcome [1]: inactive | outcome [2]: inactive | outcome [3]: inactive | outcome [5]: inactive
